Published values of several laboratories.
Protocols differ between the studies behind these lines.

C=CC(=O)Nc1cc(Nc2nccc(Nc3cc(Cl)c(F)cc3C(C)(C)O)n2)c(OC)cc1N1CC[C@@H](N(C)C)C1
half-life (beagle dog; plasma; intravenous; 1 mg/kg): 13.9 h

O=C(NCCN1CCCC1)c1cc(-c2ccc(CN3CCOCC3)cc2)nc2ccc(F)cc12
half-life (male beagle dog; blood; intravenous; 1 mg/kg): 13 h

Cc1nnc2sc(C(=O)NCc3ccc(-c4cccnc4F)cc3)c(N)c2c1C
half-life (dog; plasma; intravenous): 1 h

Cc1cnc(N2CC3(CCOCC3)C2)c(C(=O)Nc2ccc(C(=O)N3CCc4cc(C(=O)Nc5c(C)cccc5F)sc4-c4ccccc43)cc2)c1
half-life (dog; plasma; intravenous; 0.1 mg/kg; single dose): 2.4 h

CCn1c(=O)c(-c2cc(NC(=O)Nc3ccccc3)c(F)cc2Br)cc2cnc(NC)cc21
half-life (beagle dog; plasma; oral; 5 mg/kg; single dose): 6.96 h

COc1cc2c3c(n(CCCN4CCOCC4)c(=O)c2cc1OC)-c1cc2c(cc1C3=O)OCO2
half-life (female beagle dog; plasma; intravenous; 100 mg/m²; infusion): 14 h

Oc1c(-n2ccnn2)cnn1-c1cc(N2CCOCC2)ncn1
half-life (female dog; plasma; intravenous; 3 mg/kg): 2.7 h

CC[C@@H]1CN(C(=O)NCC(F)(F)F)C[C@@H]1c1cnc2cnc3[nH]ccc3n12
half-life (beagle dog; plasma; oral; 1 mg/kg; single dose): 11.6 h
